Experimental data pooled from the literature.
Protocols differ between the studies behind these lines.
HCK: Tyrosine-protein kinase HCK (HCK, Homo sapiens, UniProt P08631)

SMILES	target	assay	setting	quantity	value
COc1cc(Cl)c(C(=O)N[C@@H](CN[C@H]2CC[C@@H](N)CC2)Cc2ccc(C#N)cc2)cc1-c1ccc(CN[C@H](C)c2ccc(C)cc2)o1	HCK	enzyme activity, inhibitor	1 µM	remaining activity	99%
CC(C)(C)c1nc2c(s1)c1nc(N)ncc1c1ccc(NS(=O)(=O)c3c(F)cccc3F)c(F)c12	HCK	enzyme activity, inhibitor, radiometric	1 µM	remaining activity	82%
Cc1cc(NC(=O)c2cccc(S(F)(F)(F)(F)F)c2)cc(-n2ccn3nc(-c4cccnc4)cc23)c1	HCK	cell-free assay, competition with immobilised ligand	1 µM	remaining binding	98.7%
CNC(=O)c1cc2c(Oc3ccc(NC(=O)C4(C(=O)Nc5ccc(F)cc5)CC4)cc3)ccnc2cc1OC	Tyrosine-protein kinase HCK, phosphorylated (HCK, Homo sapiens, UniProt P08631)	enzyme activity, inhibitor, radiometric	1 µM	inhibition	88%
COc1ccc2c(c1)O[C@H](c1ccc(OC)c(OC)c1)C[C@@H]2NC(=O)C1(c2ccc3c(c2)OC(F)(F)O3)CC1	HCK	cell-free assay, competition with immobilised ligand	1 µM	remaining binding	100%
Cc1ccc(NC(=O)c2ccc(C)c(C(F)(F)F)c2)cc1C#Cc1nn(C2CCC(O)CC2)c2ncnc(N)c12 (stereo not shown)	HCK	cell-free assay	10 µM	remaining signal	0%
O=C1Nc2ccc(Cl)cc2C1=Cc1cc(Cl)c(O)c(Cl)c1	HCK	cell-free assay	0.5 µM	remaining signal	83.2%
CNCc1ccccc1-c1csc([C@H](C)Nc2nc(C)nc3cc(OC)c(OC)cc23)c1	HCK	cell-free assay, competition with immobilised ligand	1 µM	remaining binding	98%
CC(C)(O)[C@H]1CC[C@H](Nc2ccc3ncc(-c4cccc(C(F)(F)F)c4)n3n2)CC1	HCK	enzyme activity, inhibitor	1 µM	remaining activity	40.5%
CC(=O)c1c(NS(C)(=O)=O)c2cc(-c3ccc(Cl)cc3)c(-c3ccc(Cl)cc3Cl)nc2n(C)c1=O	HCK	cell-free assay, competition with immobilised ligand	1 µM	remaining binding	100%
Cc1cnc(NC2CCOCC2)nc1-n1cnc(C(=O)NC(CN)c2cc(F)cc(Cl)c2)c1 (stereo not shown)	HCK	enzyme activity, inhibitor, radiometric	1 µM	remaining activity	101%
COc1cc(Nc2c(C#N)cnc3cc(OCCCN4CCN(C)CC4)c(OC)cc23)c(Cl)cc1Cl	HCK	cell-free assay	0.5 µM	remaining signal	11.9%
CCCS(=O)(=O)Nc1ccc(F)c(C(=O)c2c[nH]c3ncc(-c4ccc(Cl)cc4)cc23)c1F	HCK	enzyme activity, inhibitor	1 µM	inhibition	< 10%
CC/C(=N\NC(=O)NCc1cccc(O)c1)c1ccc(O)c(C)c1O	HCK	enzyme activity, inhibitor	0.1 µM	inhibition	6.1%
CN(C)C1CCN(CC#Cc2nn(C3CCCC3)c3nc(NCc4ccccc4)ncc23)C1 (stereo not shown)	HCK	enzyme activity, inhibitor, FRET	10 µM	inhibition	19%
O=C(Nc1cnn(-c2csc(C(=O)NC3COC3)c2)c1)Nc1ccccc1Cl	HCK	enzyme activity, inhibitor	5 µM	remaining activity	94%
Cc1c(NC(=O)c2cc(C(N)=O)nc3cc(F)ccc23)c(C(F)(F)F)nn1Cc1ccc(C#N)cc1	HCK	cell-free assay, competition with immobilised ligand	1 µM	remaining binding	69%
CNC(=O)c1cc(Oc2ccc(NC(=O)Nc3ccc(Cl)c(C(F)(F)F)c3)cc2)ccn1	HCK	cell-free assay	0.5 µM	remaining signal	90.3%
NS(=O)(=O)c1cc(NC(=O)C2(c3ccccc3Cl)CC2)ccc1Oc1cccc(Cl)c1	HCK	cell-free assay, competition with immobilised ligand	1 µM	remaining binding	89%
CCN(CC)CCNC(=O)c1c(C)[nH]c(/C=C2\C(=O)Nc3ccc(F)cc32)c1C	HCK	enzyme activity, inhibitor	0.3 µM	inhibition	22%
Nc1ncnc2occ(-c3ccc(NC(=O)Nc4cc(C(F)(F)F)ccc4F)cc3)c12	HCK	cell-free assay	20 µM	remaining signal	0.2%
Cc1ccc(Nc2nccc(N(C)c3ccc4c(C)n(C)nc4c3)n2)cc1S(N)(=O)=O	HCK	enzyme activity, inhibitor	10 µM	inhibition	90%
C[C@H](c1ccnc(Nc2nc3ccc(-c4cc(N(C)C)ncn4)cc3[nH]2)c1)N1CCN(C(=O)CC(F)(F)F)CC1	HCK	cell-free assay, competition with immobilised ligand	0.1 µM	remaining binding	91%
N#CCCc1ccc2c(c1)-c1[nH]c3ccc([N+](=O)[O-])cc3c1CC(=O)N2	HCK	cell-free assay	0.5 µM	remaining signal	63.8%
COc1cc2ncnc(Nc3ccc(Oc4ccccc4)cc3C)c2cc1OC	HCK	enzyme activity, inhibitor	1 µM	inhibition	91%
